In ChEMBL document CHEMBL4020718, “Trifluoromethyl arylamides with antileukemia effect and intracellular inhibitory activity over serine/arginine-rich protein kinases (SRPKs)” (Eur J Med Chem, 2017):
Active and inactive are the calls of the source. The rule behind the calls is not given here.

Assays:
[1] = tested on: NALM-6; experiment: Induction of autophagy in human NALM6 cells at 20 uM after 24 hrs by acridin orange staining based fluorescence microscopy; format: functional, cell-based
Summary of the method: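 Nalm6 (7x10^4/well) exposed 24 h to 20 µM or 0.4% DMSO, washed in PBS, stained with 1 µM acridine orange at 37 °C for 15 min, washed, resuspended in PBS; autophagosomes (red fluorescence) viewed by fluorescence microscopy; three experiments.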

[2] = tested on: HL-60; experiment: Cytotoxicity against human HL60 cells assessed as reduction in cell viability up to 200 uM after 48 hrs by MTT assay; format: functional, cell-based; conditions: Homo sapiens, HL-60, 48 h; read-out: IC50
Summary of the method: (§1)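 Cells (7x10^4/well) in RPMI-1640 with 10% FBS, 37 °C, 5% CO2; exposed to compound dilutions 0–200 µM (medium with 10% FBS, 0.4% DMSO) for 48 h. MTT added, 3 h at 37 °C, formazan dissolved in DMSO, absorbance 540 nm. IC50 from concentration–response; means ± standard deviation of three independent experiments.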

[3] = tested on: Jurkat; experiment: Cytotoxicity against human Jurkat cells assessed as reduction in cell viability up to 200 uM after 48 hrs by MTT assay; format: functional, cell-based; conditions: Homo sapiens, Jurkat, 48 h; read-out: IC50; summary of the method: as §1
[4] = tested on: NALM-6; experiment: Cytotoxicity against human NALM6 cells assessed as reduction in cell viability up to 200 uM after 48 hrs by MTT assay; format: functional, cell-based; conditions: Homo sapiens, NALM-6, 48 h; read-out: IC50; summary of the method: as §1
[5] = tested on: PBMC; experiment: Cytotoxicity against PHA-stimulated human PBMC assessed as reduction in cell viability at 25 uM after 48 hrs by MTT assay; format: cell-based
Summary of the method: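 Primary peripheral blood mononuclear cells seeded 1x10^5/well in complete RPMI; treated with 25 µM for 48 h. Viability by MTT (3 h, 37 °C, DMSO solubilization, 540 nm), vehicle taken as 100% viability; triplicate experiments, means ± standard deviation.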

[6] = tested on: NALM-6; experiment: Synergistic cytotoxicity against human NALM6 cells assessed as reduction in cell viability by measuring combination index at 1.5 uM after 48 hrs in presence of 0.5 nM vincristine by MTT assay; format: functional
[7] = tested on: NALM-6; experiment: Synergistic cytotoxicity against human NALM6 cells assessed as reduction in cell viability by measuring combination index at 3 uM after 48 hrs in presence of 1 nM vincristine by MTT assay; format: functional
[8] = tested on: NALM-6; experiment: Induction of apoptosis in human NALM6 cells assessed as viable cells at 20 uM after 12 hrs by Annexin-V/FITC propidium iodide staining based flow cytometric analysis (reference value: 92.11%); format: functional; conditions: NALM-6, 12 h, read-out: Activity
[9] = tested on: NALM-6; experiment: Induction of apoptosis in human NALM6 cells assessed as early apoptotic cells at 20 uM after 12 hrs by Annexin-V/FITC propidium iodide staining based flow cytometric analysis (reference value: 7.40%); format: functional
[10] = tested on: NALM-6; experiment: Induction of apoptosis in human NALM6 cells assessed as late apoptotic cells at 20 uM after 12 hrs by Annexin-V/FITC propidium iodide staining based flow cytometric analysis (reference value: 0.45%); format: functional
[11] = tested on: NALM-6; experiment: Induction of apoptosis in human NALM6 cells assessed as necrotic cells at 20 uM after 12 hrs by Annexin-V/FITC propidium iodide staining based flow cytometric analysis (reference value: 0.04%); format: functional
[12] = tested on: NALM-6; experiment: Induction of apoptosis in human NALM6 cells assessed as viable cells at 20 uM after 24 hrs by Annexin-V/FITC propidium iodide staining based flow cytometric analysis (reference value: 90.10%); format: functional; conditions: NALM-6, 24 h, read-out: Activity
[13] = tested on: NALM-6; experiment: Induction of apoptosis in human NALM6 cells assessed as early apoptotic cells at 20 uM after 24 hrs by Annexin-V/FITC propidium iodide staining based flow cytometric analysis (reference value: 8.22%); format: functional
[14] = tested on: NALM-6; experiment: Induction of apoptosis in human NALM6 cells assessed as late apoptotic cells at 20 uM after 24 hrs by Annexin-V/FITC propidium iodide staining based flow cytometric analysis (reference value: 1.68%); format: functional
[15] = tested on: NALM-6; experiment: Induction of apoptosis in human NALM6 cells assessed as necrotic cells at 20 uM after 24 hrs by Annexin-V/FITC propidium iodide staining based flow cytometric analysis (reference value: 0%); format: functional
[16] = tested on: HL-60; experiment: Antiproliferative activity against human HL60 cells at 20 uM by trypan blue dye exclusion assay; format: functional, cell-based; conditions: TDE = time-dependent effect
Summary of the method: (§2)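 Nalm6 at 1x10^4 or HL60 at 1.5x10^4 cells per well exposed to 20 µM; DMSO (0.4% v/v) as control. Viable cells counted by trypan blue exclusion on a hemocytometer at 0, 24, 48, 72 and 96 h; growth inhibition relative to control.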

[17] = tested on: NALM-6; experiment: Antiproliferative activity against human NALM6 cells at 20 uM by trypan blue dye exclusion assay; format: functional, cell-based; conditions: TDE = time-dependent effect; summary of the method: as §2
[18] = tested on: HL-60; experiment: Cytotoxicity against human HL60 cells assessed as cell growth inhibition at 20 uM after 96 hrs by trypan blue dye exclusion assay relative to control; format: functional; conditions: HL-60, 96 h, read-out: GI; summary of the method: as §2
[19] = tested on: NALM-6; experiment: Cytotoxicity against human NALM6 cells assessed as cell growth inhibition at 20 uM after 96 hrs by trypan blue dye exclusion assay relative to control; format: functional; conditions: NALM-6, 96 h, read-out: GI; summary of the method: as §2
[20] = tested on: NALM-6; experiment: Effect on actin expression level in human NALM6 cells at 20 uM after 24 hrs by qRT-PCR analysis; format: ADME, cell-based; conditions: nalm-6, 24 h
[21] = tested on: NALM-6; experiment: Effect on SRPK1 expression level in human NALM6 cells at 20 uM after 24 hrs by Western blot analysis; format: functional, cell-based
Summary of the method: (§3)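 Nalm6 treated 24 h at 20 µM (DMSO vehicle control), lysed at 2x10^7 cells/mL in PBS with 1% NP40, 1 mM EDTA, 150 mM NaCl, 10 mM Tris pH 7.4 plus protease/phosphatase inhibitors; on ice 10 min, sonicated, spun 15000 xg; SDS-PAGE, PVDF, milk block overnight, primary and secondary antibody 2 h each; representative of three.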

[22] = tested on: NALM-6; experiment: Effect on SRPK2 expression level in human NALM6 cells at 20 uM after 24 hrs by Western blot analysis; format: functional, cell-based; summary of the method: as §3
[23] = tested on: NALM-6; experiment: Effect on actin expression level in human NALM6 cells at 20 uM after 24 hrs by Western blot analysis; format: ADME, cell-based; conditions: nalm-6, 24 h; summary of the method: as §3
[24] = species: Homo sapiens; experiment: Inhibition of SRPK in human NALM6 cells assessed as decrease in RON mRNA expression level at 20 uM after 24 hrs by qRT-PCR analysis; format: cell-based
Summary of the method: (§4)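 Nalm6 given 20 µM for 24 h with 0.4% DMSO control; mRNA isolated with Tri Reagent, quantified spectrophotometrically, integrity checked on 1% agarose, then RT-PCR for target transcripts; one representative of three experiments.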

[25] = tested on: NALM-6; experiment: Synergistic cytotoxicity against human NALM6 cells assessed as reduction in cell viability by measuring combination index at 4.3 uM after 48 hrs in presence of 0.5 nM vincristine by MTT assay; format: functional
[26] = tested on: NALM-6; experiment: Synergistic cytotoxicity against human NALM6 cells assessed as reduction in cell viability by measuring combination index at 8.5 uM after 48 hrs in presence of 1 nM vincristine by MTT assay; format: functional
[27] = species: Homo sapiens; experiment: Inhibition of SRPK in human NALM6 cells assessed as decrease in MAP2K1 mRNA expression level at 20 uM after 24 hrs by qRT-PCR analysis; format: cell-based; summary of the method: as §4
[28] = species: Homo sapiens; experiment: Inhibition of SRPK in human NALM6 cells assessed as decrease in MAP2K2 mRNA expression level at 20 uM after 24 hrs by qRT-PCR analysis; format: cell-based; summary of the method: as §4
[29] = species: Homo sapiens; experiment: Inhibition of SRPK in human NALM6 cells assessed as decrease in VEGF mRNA expression level at 20 uM after 24 hrs by qRT-PCR analysis; format: cell-based; summary of the method: as §4
[30] = species: Homo sapiens; experiment: Inhibition of SRPK in human NALM6 cell lysates assessed as reduction in phospho-SR epitopes signal at 20 uM after 24 hrs by Western blot analysis; summary of the method: as §3

| SMILES | Activity [1] | IC50 [2] [µM] | IC50 [3] [µM] | IC50 [4] [µM] | Activity [5] | viability at 20 µM [8] [%] | Activity [9] [%] | Activity [10] [%] | Activity [11] [%] | viability at 20 µM [12] [%] | Activity [13] [%] | Activity [14] [%] | Activity [15] [%] | Activity [16] | Activity [17] | inhibition of growth at 20 µM [18] [%] | inhibition of growth at 20 µM [19] [%] | Activity [20] | Activity [21] | Activity [22] | also measured |
| --- | --- | --- | --- | --- | --- | --- | --- | --- | --- | --- | --- | --- | --- | --- | --- | --- | --- | --- | --- | --- | --- |
| O=C(Nc1cc(C(F)(F)F)ccc1Nc1ccc(Br)cc1)c1ccccc1 | Active | 11.8 | 33.8 | 6 | Non-Toxic | 85.9 | 13.53 | 0.52 | 0.02 | 73.2 | 24.73 | 2.01 | 0.01 | Tde | Tde | 48 | 72 | Non-Toxic | inactive | inactive | CI [6]: 0.56; CI [7]: 1.05; Activity [23]: Non-Toxic; inhibition [24]: Active |
| O=C(Nc1cc(C(F)(F)F)ccc1Nc1ccc(Br)cc1)c1cccnc1 | Active | 8.5 | 17.8 | 17 | Non-Toxic | 87 | 12.33 | 0.67 | 0 | 84.4 | 14.66 | 0.92 | 0.01 | Tde | Tde | 38 | 66 | Non-Toxic | inactive | inactive | CI [25]: 0.45; CI [26]: 0.78; inhibition [27]: Active; inhibition [28]: Active; inhibition [29]: Active; inhibition [30]: Active; Activity [23]: Non-Toxic; inhibition [24]: Active |
